Variants at the floor of the assay were thinned out.
B1: tRNA (parent)
chain: CUCUCGGUAGCCAAGUUGGUUUAAGGCGCAAGACUUUAAUUUAUCACUACGAAAUCUUGAGAUCGGGCGUUCGACUCGCCCCCGGGAGAUUUUUUCCUCGAGCAA

Variants of: B1
Assay: nonsense suppression (GFP-seq) (ratio to wild type); higher = more function; SUP4oc tRNA, yeast GFP reporter sort-seq
In short: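 Sorted GFP/RFP bins of yeast were each Illumina-sequenced with a phred ≥30 cutoff; the cells held a genome-integrated ochre-suppressor tRNA variant from a library with ~3% random mutations, a galactose-driven GFP ochre reporter, and RFP. Culture was in raffinose/galactose medium containing 80 mg/L adenine. Nonsense suppression, termed GFPSEQ, is the median GFP/RFP of the bins weighted by each variant's estimated cell share per bin, relative to the unmutated parent tRNA, for variants reaching ≥100 reads and ≥30 cells.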

**Q.** Which nonsense suppression does the source give for AUGUCGGUAGCCAAGUUGGUUUAAGGCGCAAGACUUUAAUUUAUCACUACGAAAUCUAGAGAUCGGGGGUUCGACUCGCCCCCGGGAGAUUUUUUCCUCGAGCAA here?
**A.** Its nonsense suppression is at most 0.026.

**Q.** Which nonsense suppression does the source give for AUCUCGGUAGCCAAGUUGGUUUAAGGCGCAAGACUUUAAUUUAUCACUACGAAAUCUUGAGAUCGGGCGUUCGACUCGCCUCCGGGAGAUUUUUUCCUCGAGCAA here?
**A.** The nonsense suppression was 0.045.

**Q.** For AUCUCGGUAGCCAAGUUGGUUUAAGGCGCAAGACUUUAAUUUAUCACUACGAAAUCUUGAGAUCGGGCGUUCGACUCGCCGCCGGGAGAUUUUUUCCUCGAGCAA, which nonsense suppression is on record?
**A.** Its nonsense suppression is at most 0.026.

**Q.** With AUCUCGGUAGCCAAGUUGGUUUAAGGCGCAAGACUUUAAUUUAUCACUACGAAAUCUUGAGGUCGGGCGUUCGCCUCGCCCCCAGGAGAUUUUUUCCUCGAGCAA as the variant, how does the nonsense suppression read?
**A.** The nonsense suppression was at most 0.026.

**Q.** With AUCUCGGUAGCCAAGUUGGUUUAAGGCGCAAGACUUUAAUUUAUCACUACGAAGUCUCGAGAUCGGGCGUCCGACUCGCCCCCGGGAGAUUUUUUCCUCGAGCAA as the variant, how does the nonsense suppression read?
**A.** The nonsense suppression was at most 0.026.

**Q.** Which nonsense suppression does the source give for AUCUCGGUAUCCAAGUUGGUUUAAGGCGCAAGACUUUAAUUUAUCACUACGAAAUCUUGAACUCGGGCGUUCCACUCGCCCCCGGGAGAUUUUUUCCUCGAGCAA here?
**A.** The nonsense suppression was at most 0.026.

**Q.** Which nonsense suppression does the source give for AUCUCGGUAGCCAAGUUGGUUUAAGGCGCAAGACUUUAAUUUAUCACUACGAAGUCUUGAGUUCGGGCGUUCGACUCGCCCCCGGGAGAUUUUUUCCUCGAGCAA here?
**A.** The nonsense suppression was at most 0.026.

**Q.** Which nonsense suppression does the source give for AUCUCGGUAGCCAAGUUGGUUUACGGCGCAAGACUUUAAUUUAUCACUACGAAAUCUUGCGAGCGGGCGUUGGACUGGCCCCCGGGAGAUUUUUUCCUCGAGCAA here?
**A.** The nonsense suppression was at most 0.026.

**Q.** For AUCUCGGUAGUUAUGUUGGUUUAAGGCGCAAGACUUUAAUUUAUCACUACGAAAUCUUGAGUUCGGGCGUUCGACUCGCCCCCGGGAGAUUUUUUCCUCGAGCAA, which nonsense suppression is on record?
**A.** Its nonsense suppression is at most 0.026.

**Q.** For AUCUCGGUAGCCAAGUUGGUUUAAGGCGCAAGACUUUAAUUUAUCACUACGAAAUCUUGAGAUCGGCCGUUAGACUCGCCCCCGGGAGAUUUUUUCCUCGAGCAA, which nonsense suppression is on record?
**A.** Its nonsense suppression is at most 0.026.

**Q.** Which nonsense suppression does the source give for AUCUCGGUAGCCAAGUUGUUUUAAGGCGCAAGACUUUAAUUUAUCACUACGAAAACUUGAGAUCGGGCGUUCGACUCGCCCCCGGGAGAUUUUUUCCUCGAGCAA here?
**A.** Its nonsense suppression is at most 0.026.

**Q.** Which nonsense suppression does the source give for AUCUCGGUAGCCAAGUUCGUUUAAGGCGCAAGACUUUAAUUUAUCACUACGAAAUCUUGAGAUCGGGCGUUCGACUCGCCCCCGGGAGAUUUUUUCCUCGAGCAA here?
**A.** The nonsense suppression was at most 0.026.

**Q.** With AUCUCGGUAGCCAAGUUGGUUUAAGGCGCCAGACUUUAAUUUAUCACUACGAAAUCUUGAGAUCGGGCGUUCGACUCGCCCCCGGGAGAUUUUUUCCUCGAGCAA as the variant, how does the nonsense suppression read?
**A.** The nonsense suppression was at most 0.026.

**Q.** With AUCUCGGUAGCCAAGUUGGUUUAAGGCGCGAGACUUUAAUUUAUCACUACGAAAUCUUGAGAUCGGGCGUUCGACUCGCCCCCGAGAGAUUUUUUCCUCGAGCAA as the variant, how does the nonsense suppression read?
**A.** Its nonsense suppression is 0.0742.

**Q.** Which nonsense suppression does the source give for AUCUCGGUUGCCAAGUUGGUUUAAGGCGCAAGACUUUAAUUUAUCACUACGAAAUCUUGAGAUCGGGGGUUCGACACGCCACCGGGAGAUUUUUUCCUCGAGCAA here?
**A.** Its nonsense suppression is at most 0.026.

**Q.** Which nonsense suppression does the source give for AUCUCGGUAGCCAAGUUGCUUUAAGGCGCAGGACUUUAAUUUAUCACUACGAAAUCUUGUGAUCGGGCGUAGGACUCGCCCCCUGGAGAUUUUUUCCUCGAGCAA here?
**A.** Its nonsense suppression is at most 0.026.

**Q.** For AUCUCGGUAGCCAAGUUGGUUUAAGGCGCAAGACUUUAAUUUAUCACUACGAAAUGUUGAGUUCGGGCGUUCGACUCGCGCACGGGAGAUUUUUUCCUCGAGCAA, which nonsense suppression is on record?
**A.** Its nonsense suppression is at most 0.026.

**Q.** Which nonsense suppression does the source give for AUCUCGGUAGCCAAGUUGGUUUAAGCCGCAAGACUUUAAUUUAUCACUACGAAAUCUUGAGAUCGGGCGUUCGACUCGCCCCCGGGAGAUUUUUUCCUCGAGCAA here?
**A.** The nonsense suppression was at most 0.026.

**Q.** With AUCUCGGUAGCCAAGUUGGUUUAAGGCGCAUGACUUUAAUUUAUCACUACGAAAUCUUGAGAUCGGGCGUUCGACUCGCCCCCAGGAAAUUUUUUCCUCGAGCAA as the variant, how does the nonsense suppression read?
**A.** The nonsense suppression was at most 0.026.

**Q.** With AUCUGGGUAGCCAAGUUGGUUUAAGGCGCAAGACUUUAAUUUAUCACUACGAAAUCUUGAGAUCGGGCGUUCGACUCGCCCCCGGGAGAUUUUUUCCUCGAGCAA as the variant, how does the nonsense suppression read?
**A.** The nonsense suppression was at most 0.026.

**Q.** For AUCUUGGUAGCCAAGUAGGUUUAAGGCGCAAGACUUUAAUUUAUCACUACGAAAACUUGAGAUCGGGCGUUCGACUCGCCCCCGGGAGAUUUUUUCCUCGAGCAA, which nonsense suppression is on record?
**A.** Its nonsense suppression is at most 0.026.

**Q.** Which nonsense suppression does the source give for AUCUCGGUAGCCAAGUUGGUUUAAGGCGCAAGACUUUAAUUUAUCACUACGAAAUCUUGAGAUCGGGCGUUCGACUCGCUCCCGGGAGAUUUUUUCCUCGAGCAA here?
**A.** Its nonsense suppression is 0.0314.

**Q.** Which nonsense suppression does the source give for AUAUCGGAAGCCAAGUUGGUUUAAGGCGCAAGACUUUAAUUUAUCACUACGAAAUCUUGAGAUCGGGCGUUCGACUCGCCCCCGGGAAAUUUUUUCCUCGAGCAA here?
**A.** The nonsense suppression was at most 0.026.

**Q.** For AUCUGGGUAGCCGAGUUCGUUUAAGGCGCAAGACUUUAAUUUAUCACUACGAAUUCUUGAGAUCCGGCGUUCGACUCGCCCCCGGGAGAUUUUUUCCUCGAGCAA, which nonsense suppression is on record?
**A.** Its nonsense suppression is at most 0.026.

**Q.** Which nonsense suppression does the source give for AUCUCGGUAGCCAAGUUGGUUUCAGGCGCAAGACUUUAAUUUAUCACUACGAAAUCUUGAGAUCGGGCGUUCGACUAGCCCCCGGGAGAUUUUUUCCUCGAGCAA here?
**A.** Its nonsense suppression is at most 0.026.

**Q.** Which nonsense suppression does the source give for AUCUCGGUAGCGAAGUUGGUUUAAGGCGCAAGACUUUAAUUUAUCACUACGAAAUCUAGAGAUCGGGCGUUCGACUCGCCCCCGGGAGAUUUUUUCCUCGAGCAA here?
**A.** The nonsense suppression was at most 0.026.

**Q.** With AUCUCGGUAGCCUAGUUGGUUUAAGGCGCAAGACUUUAAUUUAUCACUACGAAAUCUUGAGAUCGGGCGUUCGACUCGCCCCCGGGAGAUUUUUUCCUCGAGCAA as the variant, how does the nonsense suppression read?
**A.** Its nonsense suppression is at most 0.026.

Reference: the RNAGym collection of RNA variant scans (doi:10.1101/gad.245936.114)
